# A selection: hits, their analogues and other compounds. The true share with any hit is near 1.9%.
# PHOSPHO1 block – PubChem AID 1565 | Phosphoethanolamine/phosphocholine phosphatase (Homo sapiens), Q8TCT1 | recombinant PHOSPHO1, absorbance phosphatase assay | inhibition, % at 13.3 µM | 1.1% of 290,000 active; in the data active = inhibition above about 60%
# IDE cell activ – human IDE activators in live cells, primary screen, fluorescence polarization, HEK cells, FAbeta-B substrate; Insulin-degrading enzyme (Homo sapiens), P14735; FAbeta-B cleavage; 0% vehicle, 100% cell-free pure enzyme wells; activation, % at 5.96 µM; 0.073% of 340,000 active; AID 493087, 2011;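 active = activation above the mean of all tested compounds plus 3 SD, set per screening campaign, cut at about 17% in these data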
# procasp7 counter – procaspase-7 activators, primary screen, counter-screen for procaspase-3 activator project, biochemical, absorbance, HTS, human | Caspase-7 (Homo sapiens), P55210 | recombinant procaspase-7, Ac-DEVD-pNA absorbance 405 nm; D23A/D198A/D206A triple mutant, cannot self-cleave; scale: DMSO 0, 5 µM enzyme 100 | activation, % at 8.5 µM | 0.093% of 330,000 active | AID 463210, 2010;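 active = percent activation above the screen-wide mean plus 3 SD, cut at about 25% in these data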
#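 signal = Epi-absorbance of released pNA at 405 nm, two timepoints | assay system = Uncleavable procaspase-7 mutant enzyme | reagent = Ac-DEVD-pNA substrate, 400 µM as added | times = 1 h enzyme–compound preincubation and 2 h substrate reaction, both 25 °C | benchmarks = low DMSO alone, high DMSO plus 5 µM PC-7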
# IDE cell inh – human IDE inhibitors in live cells, primary screen, fluorescence polarization, HEK cells, FAbetaB substrate | AID 434962, 2010 | inhibition, % at 5.59 µM | Insulin-degrading enzyme (Homo sapiens), P14735 | FAbetaB cleavage | 0.41% of 320,000 active;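 active = percent inhibition above the average of all tested compounds plus 3 SD, set per screening campaign, cut at about 16% in these data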;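 also: IDE supplied by intact live HEK cells; FP after avidin binding of uncleaved biotin substrate so inhibition keeps polarization high; 0% = DMSO wells and 100% = 60 µM reference IDE inhibitor Ii1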
# procasp3 activ – activators of human procaspase-3 D3A mutant, primary screen, biochemical, absorbance, PC-3 D3A mutant, single concentration; Caspase-3 (Homo sapiens), P42574; recombinant procaspase-3 D3A, Ac-DEVD-pNA absorbance 405 nm; activation, % at 8.5 µM; 0.11% of 330,000 active; AID 463141, 2010;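 active = activation above the mean of all tested compounds plus 3 SD, cut at about 21% in these data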;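 also: 0% = DMSO alone and 100% = DMSO wells spiked with extra 5 µM PC-3 D3A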
#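 assay system = Procaspase-3 D3A mutant | signal = absorbance at 405 nm, 0 and 120 min | times = 1 h preincubation plus 2 h reaction at 25 °C | repeats = single replicate | read-out = % activation between DMSO and enzyme-spiked controls | medium = Zinc-free HEPES saline buffer with Triton X-100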
# UBC13 inh – UBC13 polyubiquitin chain formation inhibitors, primary screen, biochemical, TR-FRET, uHTS. Ubiquitin-conjugating enzyme E2 N (Homo sapiens), P61088. inhibition, % at 20 µM. 0.47% of 330,000 active; in the data active = inhibition above about 45%, passing the limit was not always enough; inconclusive = no clear call, values can overlap the other calls
# Casp3 UBC13 ctr – CASP3 inhibitor validation, counterassay for project on UBE2N polyubiquitination blockers, biochemical, one dose; shares compounds with UBC13 inh; Recombinant caspase-3, Caspase-Glo 3/7 luminescence, 60 min; inhibition, % at 20 µM; 4% of 1,400 active;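 active = mean inhibition across replicates above about 26%, limit read from the data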;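 also: plate controls were DMSO with caspase-3 for no effect and DMSO wells lacking enzyme for full effect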
# UBC13 conf – UBC13 polyubiquitination inhibitors, single-point retest, confirmation, biochemical, TR-FRET, single concentration | shares compounds with UBC13 inh | inhibition, % at 10 µM | 68% of 1,400 active | AID 488859, 2010; in the data active = inhibition above about 45%; inconclusive = no clear call, values can overlap the other calls
# Active calls of the source: *; ? = inconclusive; nt = not tested or not shown.
SMILES,PHOSPHO1 block,IDE cell activ,procasp7 counter,IDE cell inh,procasp3 activ,UBC13 inh,Casp3 UBC13 ctr,UBC13 conf
COCCCNC(=S)NNC(=O)c1ccccn1,8,-1,-3,-3,-2,89*,2,101*
COc1ccc(CN2C(=O)c3cccc4cccc2c34)cc1F,7,-5,-4,0,-5,64*,0,62*
C=C(C)CSc1nc2sc3c(c2c(=O)n1-c1ccc(C)cc1)CCN(C)C3,18,-3,nt,nt,nt,2,nt,nt
c1ccc(N2CC3COc4ccccc4C3=N2)cc1 (stereo unspecified),nt,1,nt,nt,nt,nt,nt,nt
COc1ccc(C[C@H]2CN3C(=NC[C@H]3Cc3ccccc3)N2CCNC(=O)c2ccc(C)c(Br)c2)cc1,18,13,-4,-3,-1,72*,-2,61*
COc1ccccc1NC(=O)c1cc(S(=O)(=O)N2CCCCCC2)ccc1F,17,-7,-2,-12,4,68*,-4,90*
NC1=NC[C@@H](CC2CCCCC2)N1CCc1cc(C(F)(F)F)cc(C(F)(F)F)c1,nt,13,8,-10,0,91*,-4,101*
S=C(Nc1cccc2ccccc12)Nc1cccc2ccccc12,nt,-12,nt,nt,nt,nt,nt,nt
COc1ccccc1C(=O)Nc1c2c(nn1-c1cccc(C)c1C)CS(=O)(=O)C2,-25,2,0,0,7,46*,-2,41
Oc1[nH]c2ccc(Br)cc2c1N=NC(=S)NCC1CCCO1 (stereo unspecified),24,5,-4,-4,3,79*,3,97*
CCSC1=C(C#N)C(c2ccc3c(c2)OCO3)C2=C(CCCC2=O)N1 (stereo unspecified),6,0,-2,3,5,4,nt,nt
CC(NC(=O)CNC(=O)c1ccccc1F)c1ccc(-n2ccnc2)cc1 (stereo unspecified),nt,2,2,3,5,-8,nt,nt
C#CCOCCOCCOCCNc1nc(N2CCN(C(=O)[C@H](CCCCN)n3cc(CN)nn3)CC2)nc(N2CCN(C(=O)[C@H](CC(N)=O)n3cc(C(N)[C@H](C)CC)nn3)CC2)n1 (stereo partly specified),nt,6,-2,-5,8,37,nt,nt
COc1cccc(NC(=O)CN(C)C(=O)c2cc3c(s2)CCC3)c1,nt,nt,3,4,2,-8,nt,nt
CC(=O)N1N=C(c2cccc(Cl)c2)OC1c1ccc(C(C)C)cc1 (stereo unspecified),2,6,2,-3,-6,4,nt,nt
CCOc1ccc(OCCC(=O)N(CC)CC(=O)NCc2cccs2)cc1,nt,8,2,-4,8,10,nt,nt
COc1cc2[nH]c(=S)nc(Nc3ccc(NC(C)=O)cc3)c2cc1OC,11,-1,-7,-8,-8,46*,4,48*
CCCCCN1CC(=O)N2Cc3[nH]c4ccccc4c3C[C@H]2C1=O,42,-2,4,-1,4,2,nt,nt
Cc1ccc(OCCCC(=O)NNC(=O)c2ccccn2)cc1,nt,-5,5,2,5,56*,0,43
CCOc1ccc(C(=O)C(C)OC(=O)c2nc(Cl)ccc2Cl)cc1 (stereo unspecified),nt,-4,-2,8,-10,47*,-1,72*
CC(C)C[C@H]1CN=C(Nc2ccccc2)N1CC1CCC(C(C)(C)C)CC1 (stereo partly specified),nt,8,4,0,-1,87*,-2,73*
